What is called IC50 is the concentration at which inhibition is half-maximal.

Consider 10 molecules from ChEMBL document CHEMBL3576774, “Dactylomelane diterpenes from the sea hare Aplysia depilans” (J Nat Prod, 2015).

Format in all cases: functional, cell-based
One test concerns MCF7. Put plainly: Cytotoxic activity against human MCF7 cells assessed as reduction in cell growth incubated for 48 hrs by MTT assay. Summed up: (§1)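 Monolayers maintained in DMEM with 10% FBS, penicillin/streptomycin at 37 °C, 5% CO2, and passaged at 80–90% confluence. Log-phase cells were seeded at 1 × 10^5 cells/mL and allowed to attach for 24 h. They were then exposed to DMSO-diluted compounds at various concentrations for 48 h. MTT was added at 0.5 mg/mL final for 4 h, dissolved in HCl/2-propanol, and read at 545 nm. Triplicates; IC50 from 3–4 experiments versus untreated control.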

The test system of a further test is HeLa. Put plainly: Cytotoxic activity against human HeLa cells assessed as reduction in cell growth incubated for 48 hrs by MTT assay. In outline: as §1
A general note: Tetrazolium dyes change colour on reduction, which living cells bring about.

Another test relates to A549. Nature of the test: Cytotoxic activity against human A549 cells assessed as reduction in cell growth incubated for 48 hrs by MTT assay. In outline:
as §1

The subject of another test is A-431. Nature of the test: Cytotoxic activity against human A431 cells assessed as reduction in cell growth incubated for 48 hrs by MTT assay. The conditions noted are these: A-431, 48 h. In outline: as §1
Another test concerns HepG2. Put plainly: Cytotoxic activity against human HepG2 cells assessed as reduction in cell growth incubated for 48 hrs by MTT assay. Summed up:
as §1

Bounds are passed on as bounds.

For the molecule `C=CC(C)(O)CC[C@@H]1C(=C)CC[C@H](Br)[C@@]1(C)CCC(O)C(C)(C)O` (relative stereo), the 50% inhibitory concentration (IC50) was above 100 µM with MCF7 (Homo sapiens, MCF7, 48 h); above 100 µM with HeLa (Homo sapiens, HeLa, 48 h); above 100 µM with A549 (Homo sapiens, A549, 48 h); above 100 µM with A-431; above 100 µM in the test with HepG2 (Homo sapiens, HepG2, 48 h).
As to `C=CC(C)(O)CC[C@H]1[C@](C)(CCC=C(C)C)[C@@H](Br)CC[C@@]1(C)O` (some centres undefined), the concentration for half-maximal inhibition (IC50) in the test with MCF7 (Homo sapiens, MCF7, 48 h) was 78 µM; with HeLa (Homo sapiens, HeLa, 48 h) it was 91.7 µM; with A549 (Homo sapiens, A549, 48 h), above 100 µM; in the test with A-431, above 100 µM; in the test on HepG2 (Homo sapiens, HepG2, 48 h), above 100 µM.
Take `C=CC(C)(O)CC[C@@H]1C(=C)CC[C@H](Br)[C@@]1(C)CCC(=O)C(C)C` (some centres undefined): the half-maximal inhibitory concentration (IC50) in the test with MCF7 (Homo sapiens, MCF7, 48 h) was above 100 µM; with HeLa (Homo sapiens, HeLa, 48 h) it was 71.4 µM; in the test with A549 (Homo sapiens, A549, 48 h), above 100 µM; with A-431, above 100 µM; with HepG2 (Homo sapiens, HepG2, 48 h), above 100 µM.
`C=CC(C)(O)CC[C@@H]1C(=C)CC[C@H](Br)[C@@]1(C)CCC(O)C(C)(C)Cl` (relative stereo): the IC50 was 71.5 µM in the test on MCF7 (Homo sapiens, MCF7, 48 h); 61 µM in the test on HeLa (Homo sapiens, HeLa, 48 h); 94.1 µM in the test with A549 (Homo sapiens, A549, 48 h); above 100 µM in the test on A-431; 48.7 µM in the test with HepG2 (Homo sapiens, HepG2, 48 h).
The like results for `C=CC(C)(O)CC[C@@H]1C(=C)CC[C@H](Br)[C@@]1(C)CCC(OC)C(C)(C)O` (relative stereo) were, in that order, above 100 µM, above 100 µM, above 100 µM, above 100 µM and above 100 µM.
Regarding `CCCCCCCCCCCCCCCCOP(=O)([O-])OCC[N+](C)(C)C` [MILTEFOSINE], the IC50 in the test with MCF7 (Homo sapiens, MCF7, 48 h) came out at 9.2 µM; in the test with HeLa (Homo sapiens, HeLa, 48 h), 16.5 µM; in the test with A549 (Homo sapiens, A549, 48 h), 8.5 µM; in the test with A-431, 12 µM; with HepG2 (Homo sapiens, HepG2, 48 h) it was 26.3 µM.
Consider `C=CC(C)(O)CC[C@@H]1C(=C)CC[C@H](Br)[C@@]1(C)CCC(Br)C(C)(C)O` (relative stereo; 3), for which the IC50 in the test with MCF7 (Homo sapiens, MCF7, 48 h) is above 100 µM; in the test with HeLa (Homo sapiens, HeLa, 48 h), 91.8 µM; in the test on A549 (Homo sapiens, A549, 48 h), above 100 µM; with A-431, above 100 µM; in the test with HepG2 (Homo sapiens, HepG2, 48 h), above 100 µM.
As for `C=CC(C)(O)CC[C@@H]1C(=C)CC[C@H](Br)[C@@]1(C)CCC(Br)C(C)(C)O` (relative stereo; 2), the half-inhibitory concentration (IC50) in the test with MCF7 (mcf7) was determined as 60.7 µM; with HeLa (hela), 47.4 µM; in the test on A549 (a549) it was 86.9 µM; with HepG2 (hepg2) it was 66.3 µM.
Regarding `C=CC(C)(O)CC[C@@H]1C(=C)CC[C@H](Br)[C@@]1(C)CCC1OC1(C)C` (relative stereo), the 50% inhibitory concentration (IC50) in the test on MCF7 (Homo sapiens, MCF7, 48 h) is 71.7 µM; in the test on HeLa (Homo sapiens, HeLa, 48 h) it was 57.9 µM; with A549 (Homo sapiens, A549, 48 h), above 100 µM; in the test on A-431, above 100 µM; with HepG2 (Homo sapiens, HepG2, 48 h) it was 53.8 µM.
`C=CC(C)(O)CC[C@@H]1C(=C)CC[C@H](Br)[C@@]1(C)CCC(O)C(=C)C` (relative stereo): the half-maximal inhibitory concentration (IC50) with MCF7 (Homo sapiens, MCF7, 48 h) was above 100 µM; in the test on HeLa (Homo sapiens, HeLa, 48 h) it was above 100 µM; in the test with A549 (Homo sapiens, A549, 48 h) it was above 100 µM; in the test on A-431, above 100 µM; in the test with HepG2 (Homo sapiens, HepG2, 48 h), above 100 µM.
